HSF-1 act: increases HSF-1 driven luciferase reporter signal; 1.7% of 300,000 active; NIH3T3-HGL HSF-1 luciferase reporter, MG132, 8 h; 100% = twice DMSO control signal; activation, % at 9 µM;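 active means mean replicate activation of at least 50% with a set share of replicates each reaching 50%; inconclusive means only one of those two conditions met; inactive means mean below 50% and too few replicates reaching it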;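 further: 0% = median of the neutral control wells and 100% = twice that signal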
T cruzi repl: blocks replication of Trypanosoma cruzi. T. cruzi beta-gal in NIH3T3, luminescence, 90 h. 1.4% of 300,000 active. inhibition, % (test concentration not listed);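 active means mean inhibition across valid replicates above about 55%, limit read from the data; inconclusive means mean below that limit but half or more replicates reach it; inactive means mean below it, under half of replicates reach it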;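 further: signal also drops with host cell toxicity which is not excluded here; 0% = plate median of DMSO wells and 100% = zero luminescence signal; higher percent means less beta-gal luminescence so fewer parasites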
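System: mouse NIH/3T3 fibroblasts infected with β-gal-expressing T. cruzi Tulahuen C4 / Input: NIH/3T3 cells, 5,000 per well / Buffer or medium: Low-serum DMEM with 2% FBS / Probe or stimulus: 5000 reporter trypomastigotes per well / Schedule: ≥90 h infection period, 3 h prior cell attachment / Measured by: GalScreen luminescence, 60 min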
697 NFkB inh: inhibitors of the PMA/ionomycin-induced NF-kB reporter in 697 B cells; 697 B-cell NF-kB luciferase reporter, 16 h; inhibition, % at 4 µM; 0.33% of 330,000 active; AID 435022; in the data active means inhibition above about 35%
HSF1 inh: HSF1 inhibition. 0.77% of 300,000 active. NIH3T3-HGL HSE-luciferase, MG132-induced, luminescence 8 h; active compounds read low. AID 2098. activity change, negative = inhibition, % at 7.5 µM (by protocol);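 active means more than half of replicate wells show activity change below -50%, luminescence cut by over half; inconclusive means some wells, but at most half, below -50%; inactive means no replicate well below -50%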;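 further: luciferase reports HSF-1 transcriptional activity via heat shock element; 0% = median of DMSO wells and -100% = zero luminescence signal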
Jurkat NFkB inh: lowers PMA/ionomycin-induced NF-kB signal in Jurkat cells. PMA/ionomycin-induced NF-kB luciferase reporter, luminescence. inhibition, % at 4 µM. 0.53% of 330,000 active; in the data active means inhibition above about 50%
GPR7 antag: human neuropeptides B/W receptor 1 antagonism | GPR7-expressing cells, fluorescence antagonist assay | inhibition, % at 4.4 µM | P48145 | 1.1% of 290,000 active; in the data active means inhibition above about 16%, passing the limit was not always enough;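 further: cells stimulated with the agonist NPW; 0% = agonist with vehicle and 100% = vehicle without agonist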
Target sequence (P48145 whole entry, looked up): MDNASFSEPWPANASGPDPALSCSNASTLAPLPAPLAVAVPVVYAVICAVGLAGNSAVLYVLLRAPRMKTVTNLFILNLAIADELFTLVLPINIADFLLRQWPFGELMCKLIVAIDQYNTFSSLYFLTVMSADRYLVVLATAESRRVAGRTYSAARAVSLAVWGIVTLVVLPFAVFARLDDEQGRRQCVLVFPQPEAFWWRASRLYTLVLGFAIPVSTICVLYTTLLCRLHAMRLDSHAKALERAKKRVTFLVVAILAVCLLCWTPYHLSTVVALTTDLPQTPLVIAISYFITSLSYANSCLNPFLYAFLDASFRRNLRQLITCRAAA
* hit, by the source's call; u = inconclusive; x = no result shown. This is a sample that favours compounds with a hit; in the whole collection about 4.8% have one here.

SMILES | HSF-1 act | T cruzi repl | 697 NFkB inh | HSF1 inh | Jurkat NFkB inh | GPR7 antag
CCOc1ccc(CNC(=O)Nc2ccccc2)cc1 | 16 | -7 | -39 | 2 | -30 | -11
O=C(Nc1cc(S(=O)(=O)N2CCOCC2)ccc1N1CCOCC1)c1ccccc1F | x | x | -12 | x | 0 | x
Cn1cnc([N+](=O)[O-])c1Sc1nc2ccccc2[nH]1 | -8 | 40 | 27 | -2 | -12 | -4
COc1ccc(CCNC(=O)c2ccc(SC)cc2OC)cc1 | 13 | 26 | -20 | 5 | 2 | 5
COc1ccc(-c2cc(C(=O)N3CCCCCC3)c3ccccc3n2)c(OC)c1 | 79* | 26 | -2 | 26 | 9 | 9
CC(Oc1ccc(Cl)cc1Cl)c1nc(-c2ccc(NC(=O)c3cccnc3)cc2)no1 (stereo not given) | 34 | 41 | 17 | 18 | 18 | 3
CC(C)C(OC(=O)Cn1nnc2ccccc21)C(=O)NC1CCCC1 (stereo not given) | -2 | -3 | 15 | 2 | 5 | -1
CC(=O)Nc1ccc(S(=O)(=O)NCCC(=O)OCC(=O)c2cc(C)ccc2C)cc1 | x | x | 9 | x | 5 | x
O=C(CN1C(=O)c2ccccc2C1=O)Oc1ccc(F)cc1 | -20 | -6 | 5 | -4 | -13 | -1
COc1ccc(C(OCC(O)CNC(C)c2ccccc2)c2ccc(OC)cc2)cc1 (stereo not given) | 15 | 34 | 17 | 5 | 1 | 12
NC(=O)C1CCN(C(=O)C(=O)c2cn(CC(=O)N3CCCCCC3)c3ccccc23)CC1 | -13 | 62* | -22 | -10 | -17 | -6
O=C(O)c1nn(Cc2ncc(-c3cccc(Cl)c3)o2)c(=O)c2ccccc12 | 5 | -4 | 21 | 8 | 1 | -15
Cc1ccc(S(=O)(=O)N(C)CCCC(=O)N2CCCCC2)cc1 | -2 | 3 | -5 | 0 | -1 | -14
CC1CC1C(=O)Nc1cc(S(=O)(=O)N2CCOCC2)ccc1N1CCCC1 (stereo not given) | x | -4 | -14 | x | 9 | -5
Cc1ccc(NC(=O)CCS(=O)(=O)c2cc3[nH]c(=O)c(=O)[nH]c3cc2C)cc1 | -22 | -10 | 5 | -6 | 11 | -4
CC(=O)NC(c1ccc(C)cc1)c1cc([N+](=O)[O-])c2cccnc2c1O (stereo not given) | -9 | 55* | -47 | -3 | 4 | -5
Cc1cc2nc3c(=O)n(CCc4ccccc4)c(=O)[nH]c3nc2cc1N | 59* | 56* | 7 | 20 | 1 | -1
O=C(COc1ccc(Br)cc1Cl)NC(=O)NCc1ccccc1 | 67* | 13 | 4 | 27 | 7 | -13
O=C(CCl)NC1(C(F)(F)F)C(=O)Nc2c1c(=O)[nH]c(=O)n2-c1ccccc1 (stereo not given) | -8 | -7 | 7 | -8 | 10 | 1
CCOc1ccc(-n2c(-c3ccccc3)c[n+]3c2CCC3)cc1 | -27 | 62* | 2 | -17 | 42 | -16
O=[N+]([O-])c1nn(-c2ccc3c(c2)OCCO3)n(O)c1=NCCC1=CCCCC1 | -7 | 94* | -92 | -6 | -61 | -3
COc1ccc(OCCN2C(=O)c3ccccc3C2=O)cc1 | -62 | -4 | -19 | -55* | 14 | 8
CC(C)Cn1c(N)c(-c2nc(C(C)C)c(C(=O)c3ccccc3F)s2)c(=O)n(C)c1=O | 5 | 47 | -22 | -2 | 0 | -5
C/C(CC(=O)Nc1ccc2c(c1)OCCO2)=N\NC(=O)c1ccccc1Cl | 15 | 1 | 3 | 2 | 15 | -1
C/C(=N\Nc1cccc(Cl)c1)c1ccncc1 | -6 | 59* | -13 | 3 | -23 | -10
SMILES | HSF-1 act | T cruzi repl | 697 NFkB inh | HSF1 inh | Jurkat NFkB inh | GPR7 antag
S=C(NCCc1cnc[nH]1)NC1CCCC1 | 5 | -7 | 18 | 1 | 15 | -4
Cc1ccnc(Nc2nc(-c3ccc(F)cc3)cs2)c1 | 80* | 26 | -184 | 44 | -113 | -22
CCCN1C(=O)S/C(=C\c2ccc(N3CCOCC3)o2)C1=O | 93* | 28 | 11 | 68 | 1 | -10
Cc1cccc(NC(=O)c2ccc(N3CCCCC3)c([N+](=O)[O-])c2)n1 | 62* | 11 | -115 | 32 | -146 | -14
N#Cc1ccc(OCCOCCNC2CCCC2)cc1 | -2 | 67* | 6 | -1 | 5 | -3
COc1ccc(-n2c(-c3ccc(Cl)cc3)c[n+]3c2CCCCC3)cc1 | -15 | 54 | -22 | -8 | 7 | 4
CN(CCCC(=O)Nc1ccc(OC(F)F)cc1)S(=O)(=O)c1ccc(F)cc1 | -16 | 29 | 7 | 1 | -11 | 16
O=[N+]([O-])c1ccc(-c2ccn[nH]2)o1 | 7 | 68* | 8 | 13 | -6 | -6
Cc1ccc(-c2csc(/C=C3\SC(C)C(=O)N3CC(=O)Nc3ccccc3F)n2)cc1 (stereo not given) | -8 | 21 | 6 | -7 | 6 | -8
O=C1CN(C(=O)Cn2ncc(Cl)c(Cl)c2=O)c2ccccc2N1 | 34 | 75* | x | 36 | x | 2
COc1ccc(NC(=O)c2cc(-c3cc(Cl)ccc3O)n[nH]2)c(OC)c1 | -86 | -6 | 5 | -81* | -30 | 2
COc1cc2c3c(c1OC)C1(C=CC(=O)C=C1)CC3N(C(=O)CCC(=O)O)CC2 (stereo not given) | -3 | -6 | 2 | -4 | 3 | 13
CC(Oc1ccc(F)cc1)C(=O)Nc1cc(S(=O)(=O)N2CCOCC2)ccc1N1CCCCC1 (stereo not given) | 3 | 46 | -17 | 10 | -2 | x
COc1cccc(NC(=O)Nc2ccc(C)c(Cl)c2)c1 | 29 | 61* | -54 | 14 | -88 | 18
OC(COc1ccc2cc(Br)ccc2c1)CN1CCCC1 (stereo not given) | -23 | 70* | -18 | -14 | -68 | 5
O=C(NCc1cccnc1)C(=O)Nc1ccc2c(c1)OCO2 | 26 | -8 | 12 | -2 | -5 | -5
CCN(CC(=O)Nc1ccccc1OC)CC(=O)Nc1ccccc1-c1ccccc1 | x | x | 15 | x | 37 | 2
Cc1ccn2c(=O)nc(SCC(=O)N3N=C(c4cccs4)CC3c3ccc(F)cc3)nc2c1 (stereo not given) | 16 | 59* | -24 | 3 | 9 | x
Cn1c(N/N=C/c2cc3ccccc3nc2Cl)nc2ccccc21 | -50 | 34 | -46 | -46 | -54 | 0
O=C(CCCNC(=O)/C(=C\c1ccccc1F)NC(=O)c1ccccc1)OCc1ccccc1 | -65 | -1 | 4 | -56* | -6 | -9
N#C/C(=C\c1ccc(Sc2nc3ccccc3[nH]2)o1)c1ccccc1 | 71* | -1 | -23 | 43 | 12 | 10
CCOc1ccccc1-c1nc(CN2CCCC2c2nccs2)c(C)o1 (stereo not given) | x | 15 | -3 | x | -9 | -3
